{"source": "the EternaBench riboswitch data", "key": {"[1]": {"test_system": "MS2 coat protein", "test": "apparent Kd, MS2 coat protein; higher = weaker binding; RNA-MaP array", "method_in_brief": "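Designed RNAs were transcribed in place on an Illumina sequencing chip from sequenced DNA templates. At room temperature and with or without input ligand, they were incubated with fluorescently labeled MS2 coat protein from 1.5 nM to 3 μM, for 0.8–1.5 h at the lowest and 10–20 min at the highest concentrations. Apparent Kd is the median of the binding-curve fits made per cluster, with designs measured on fewer than 10 clusters excluded.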"}, "[2]": {"test_system": "MS2 coat protein", "test": "apparent Kd, MS2 coat protein; higher = weaker binding; RNA-MaP array; FMN 200 µM where present", "method_in_brief": "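Stalled E. coli RNA polymerase transcribed the designs on Illumina sequencing-chip clusters. SNAP-549-labelled MS2 coat protein was titrated from 0.7 or 1.5 nM, doubling to 3 µM, without and then with constant ligand, in 100 mM Tris-HCl pH 7.5, 80 mM KCl, 4 mM MgCl2, BSA, DTT, yeast tRNA and Tween-20. Per-cluster binding curves were fitted to green signal normalised to red-channel RNA signal and control-cluster median Fmax. The apparent Kd is the median of the filtered fits.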"}, "[3]": {"settings": "designed as: OFF switch for flavin mononucleotide, no ligand"}, "[4]": {"settings": "ligand present: flavin mononucleotide, designed as: OFF switch for flavin mononucleotide"}, "[5]": {"settings": "designed as: ON switch for flavin mononucleotide, no ligand"}, "[6]": {"settings": "ligand present: flavin mononucleotide, designed as: ON switch for flavin mononucleotide"}}, "data": [{"sequence": "AACUGAAGCACCUUAUGCGGCGGCAAAACCCGAGGACCGGUACGGCCGCCACUCGAGUCGCAACAUGAGGAUCACCCAUGUGUAU", "values": [{"measurement": "apparent Kd", "setting": "[1]; designed as: OFF switch for tryptophan, no ligand", "result": 51.3, "unit": "nM"}, {"measurement": "apparent Kd", "setting": "[1]; ligand present: tryptophan, designed as: OFF switch for tryptophan", "result": 117, "unit": "nM"}]}, {"sequence": "CUCGGAAACGGAGGAUAUAGCUGAAGAGGAUUACUAGAAGGCCGAGACAUGAGGAUCACCCAUGUUUUCUCAAGUCGCAGUUUA", "values": [{"measurement": "apparent Kd", "setting": "[1]; [3]", "result": 7.93, "unit": "nM"}, {"measurement": "apparent Kd", "setting": "[1]; [4]", "result": 9.48, "unit": "nM"}]}, {"sequence": "CAAUGCGGUUAGGAUACCAGCGACACACACUUCUCACAACACAUGAGGAUCACCCAUGUCCGCCCUUGGCAGCCUUGACUAAGGU", "values": [{"measurement": "apparent Kd", "setting": "[1]; designed as: OFF switch for theophylline, no ligand", "result": 30.1, "unit": "nM"}, {"measurement": "apparent Kd", "setting": "[1]; ligand present: theophylline, designed as: OFF switch for theophylline", "result": 146, "unit": "nM"}]}, {"sequence": "UGGGCGGAAGGAUAUACAUGAGGAUCACCCAUGUGUCUUUUGCUGAUGGGUGCAUAGUGUAGAAGGUCCAGUGU", "values": [{"measurement": "apparent Kd", "setting": "[1]; [3]", "result": 93.7, "unit": "nM"}, {"measurement": "apparent Kd", "setting": "[1]; [4]", "result": 38.8, "unit": "nM"}]}, {"sequence": "ACUGUACUGGGAGGAUAUGGAGAGUUACCGUAAAUAAUCUACUAGACAUGAGGAUCACCCAUGUUCCAGAAGGCCCCAUGGACC", "values": [{"measurement": "apparent Kd", "setting": "[1]; [5]", "result": 14.9, "unit": "nM"}, {"measurement": "apparent Kd", "setting": "[1]; [6]", "result": 10.4, "unit": "nM"}]}, {"sequence": "CCCUCUUUAUAGGAUAUGUAGACCAUGGGACAAACAGAAGGAUAGACAUGAGGAUCACCCAUGUGGGAAAACUU", "values": [{"measurement": "apparent Kd", "setting": "[1]; [3]", "result": 31.8, "unit": "nM"}, {"measurement": "apparent Kd", "setting": "[1]; [4]", "result": 30.4, "unit": "nM"}]}, {"sequence": "UUCUAUGUGACAGGAUAUAGACUCCACCAGUUUCUAGAAGGGUCACAGACGGAUCUUUAUUUGUCACAUGAGGAUCACCCAUGU", "values": [{"measurement": "apparent Kd", "setting": "[1]; [5]", "result": 28.7, "unit": "nM"}, {"measurement": "apparent Kd", "setting": "[1]; [6]", "result": 9.71, "unit": "nM"}]}, {"sequence": "CGAUCUGGCUAAGGAUAUCAAGUGCGCAUGGUUUGACAGCACAUGAGGAUCACCCAUGUAACGCAUGAGAAGGUAGGCACACAG", "values": [{"measurement": "apparent Kd", "setting": "[1]; [3]", "result": 223, "unit": "nM"}, {"measurement": "apparent Kd", "setting": "[1]; [4]", "result": 183, "unit": "nM"}]}, {"sequence": "CAUGUAGGCGAGAAGGCAACCGCGGUCCGGGAUUGAGGAUAUCGGCCAGGUGAUCCCGCCCAACAUGAGGAUCACCCAUGUAGC", "values": [{"measurement": "apparent Kd", "setting": "[1]; [3]", "result": 339, "unit": "nM"}, {"measurement": "apparent Kd", "setting": "[1]; [4]", "result": 202, "unit": "nM"}]}, {"sequence": "UAUAAUGAAGGAUAUACAUGAGGAUCACCCAUGUUAGACUCUCAGUCGACAGUAAUCCGUAGAAGGUCAUGCCA", "values": [{"measurement": "apparent Kd", "setting": "[1]; [3]", "result": 12.3, "unit": "nM"}, {"measurement": "apparent Kd", "setting": "[1]; [4]", "result": 13.6, "unit": "nM"}]}, {"sequence": "UUAAAACUAGGAUAUACAUGAGGAUCACCCAUGUGAACACACAAACAAAGAAAAUAAUGUAGAAGGAGACUAUA", "values": [{"measurement": "apparent Kd", "setting": "[1]; [3]", "result": 10.8, "unit": "nM"}, {"measurement": "apparent Kd", "setting": "[1]; [4]", "result": 8.87, "unit": "nM"}]}, {"sequence": "AGAUCGCAAUAAGGAUAUGCACCUAAGACUCAAAGAACUCUUGACAUGAGGAUCACCCAUGUAACGCAGAAGGUAUAUGACUCA", "values": [{"measurement": "apparent Kd", "setting": "[1]; [5]", "result": 21, "unit": "nM"}, {"measurement": "apparent Kd", "setting": "[1]; [6]", "result": 15.1, "unit": "nM"}]}, {"sequence": "CAGGAUCCGAAGAAGGGCAUCGGCCACAGGGCUGCAGGAUAUUCAAUUCAUGCAACAUGAGGAUCACCCAUGUAAUGGGCCGUU", "values": [{"measurement": "apparent Kd", "setting": "[1]; [3]", "result": 27.5, "unit": "nM"}, {"measurement": "apparent Kd", "setting": "[1]; [4]", "result": 22.3, "unit": "nM"}]}, {"sequence": "GCCAGGAUGUGAGGAUAUGCUGAGGAUAACUCAGCAGAAGGCACAUGAGGAUCACCCAUGUAAACUUAUAAUAAAUACCCUGGC", "values": [{"measurement": "apparent Kd", "setting": "[2]; [3]", "result": 13, "unit": "nM"}, {"measurement": "apparent Kd", "setting": "[2]; [4]", "result": 28.4, "unit": "nM"}]}, {"sequence": "GAAGACAUAGUUCAGGAUAUAGGAAUAGUCACAUGAGGAUCACCCAUGUGCAUUUAUAUGCGCACUUAGAAGGGAGGUAGUUAUC", "values": [{"measurement": "apparent Kd", "setting": "[2]; [5]", "result": 36.3, "unit": "nM"}, {"measurement": "apparent Kd", "setting": "[2]; [6]", "result": 41, "unit": "nM"}]}, {"sequence": "GUCUGACAUGAGGAUCACCCAUGUAUUCGAGCAUGAGGAUAUAUGACUCGUCAUCGGCGGAUAGAAGGCAUGGUUG", "values": [{"measurement": "apparent Kd", "setting": "[2]; [5]", "result": 169, "unit": "nM"}, {"measurement": "apparent Kd", "setting": "[2]; [6]", "result": 192, "unit": "nM"}]}, {"sequence": "UUAAUUAUACAAGGAUAUCUAUUGUUAUGUCGACUUACAUGAGGAUCACCCAUGUUAAUAUAUGAAGAGAAGGUGUAUUUUCAG", "values": [{"measurement": "apparent Kd", "setting": "[2]; [5]", "result": 157, "unit": "nM"}, {"measurement": "apparent Kd", "setting": "[2]; [6]", "result": 90, "unit": "nM"}]}, {"sequence": "UUGGACGUCGUAGGAUAUGUAGGAUAUUCCUACAUGAGGAUCACCCAUGUUGACAUGGAAGAAGGACAGAAGGACGGUGUCCAU", "values": [{"measurement": "apparent Kd", "setting": "[2]; [5]", "result": 241, "unit": "nM"}, {"measurement": "apparent Kd", "setting": "[2]; [6]", "result": 4.54, "unit": "nM"}]}, {"sequence": "CCGGAAAGGAAGGAUAUGCUAGACGAUAGUCUAGCAGAAGGUCCUACAUGAGGAUCACCCAUGUGUCCUACCGG", "values": [{"measurement": "apparent Kd", "setting": "[2]; [3]", "result": 45.2, "unit": "nM"}, {"measurement": "apparent Kd", "setting": "[2]; [4]", "result": 54.4, "unit": "nM"}]}, {"sequence": "GUUGCACAAGUUAACAUGAGGAUCACCCAUGUCAAAAGACAUGAGGAUAUGGAUCUGAAGAAGAUCCAGAAGGCAUAAUGCUAA", "values": [{"measurement": "apparent Kd", "setting": "[2]; [5]", "result": 796, "unit": "nM"}, {"measurement": "apparent Kd", "setting": "[2]; [6]", "result": 117, "unit": "nM"}]}, {"sequence": "AAAAAGUCAGGAUAUUCGGAUAGGAAAACGAAAACCUAUCCGAAGAAGGGACAUGAGGAUCACCCAUGUAAAAA", "values": [{"measurement": "apparent Kd", "setting": "[2]; [3]", "result": 27.4, "unit": "nM"}, {"measurement": "apparent Kd", "setting": "[2]; [4]", "result": 46.5, "unit": "nM"}]}]}
